Experimental data as given in ChEMBL document CHEMBL1139126, “Diazenedicarboxamides as inhibitors of D-alanine-D-alanine ligase (Ddl)” (Bioorg Med Chem Lett, 2007).
Values after ≈ are worked out from the molar mass of the structure shown.

Tests used:
Escherichia coli [1] = experiment: Inhibition of Escherichia coli DdlB assessed as residual activity at 500 uM
Summary of the method: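 Endpoint phosphate-release assay using purified DdlB with 500 µM test compound, 700 µM D-Ala, 500 µM ATP, in 38.5 mM Hepes pH 8.0 with MgCl2, (NH4)2SO4 and 5% DMSO. Run 30 min at 37 °C, then Biomol reagent and A650 read. Residual activity relative to an uninhibited assay. Mean of two independent experiments.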

Escherichia coli [2] = experiment: Antibacterial activity against acrAB deficient Escherichia coli 1411; assay type: functional
Summary of the method: (§1)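 Broth microdilution MIC in IsoSensitest broth; inoculum 10⁴ cells per mL for E. coli, 10⁶ cells per mL for S. aureus. Compounds in 2-fold dilution series prepared in 50% DMSO. Incubated 16 h at 37 °C with OD600 read every 10 min, shaken 30 s before each read. MIC = lowest concentration preventing growth.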

[3] = Inhibition of Escherichia coli DdlB
Summary of the method: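 Purified E. coli DdlB in 38.5 mM Hepes pH 8.0, 3.25 mM MgCl2, 6.5 mM (NH4)2SO4, 700 µM D-Ala, 500 µM ATP, 5% DMSO, with a range of inhibitor concentrations. Incubated 30 min at 37 °C. Released phosphate detected by Biomol reagent, A650 after 5 min. IC50 taken from residual activity versus no-inhibitor control. Means of two independent experiments.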

Staphylococcus aureus = experiment: Antibacterial activity against Staphylococcus aureus 8325-4; assay type: functional; summary of the method: as §1
Escherichia coli [4] = experiment: Antibacterial activity against Escherichia coli 1411; assay type: functional; summary of the method: as §1

Row | SMILES | Activity (Escherichia coli [1]) | MIC (Escherichia coli [2]) | IC50 [3] | MIC (Staphylococcus aureus) | MIC (Escherichia coli [4])
1 | CCOC(=O)NNC(=O)Nc1cccc(Cl)c1 | 0% | – | – | – | –
2 | O=C(NCc1cccnc1)NNC(=O)Nc1cccc(Cl)c1 | 3% | – | – | – | –
3 | CCOC(=O)/N=N/C(=O)Nc1ccc([N+](=O)[O-])cc1 | 40% | – | – | – | –
4 | O=C(/N=N/C(=O)Nc1ccc(F)cc1)NCc1ccncc1 | – | 64 µg/mL (≈ 212 µM) | 73 µM | 128 µg/mL (≈ 425 µM) | 64 µg/mL (≈ 212 µM)
5 | CCOC(=O)/N=N/C(=O)Nc1ccc(F)cc1 | 37% | – | – | – | –
6 | N[C@@H]1CONC1=O [CYCLOSERINE] | – | 16 µg/mL (≈ 157 µM) | 314 µM | 32 µg/mL (≈ 313 µM) | 16 µg/mL (≈ 157 µM)
7 | CCOC(=O)/N=N/C(=O)Nc1ccccc1 | 1% | – | – | – | –
8 | CC(C)(C)c1ccc(NC(=O)/N=N/C(=O)NCc2ccncc2)cc1 | – | – | > 500 µM | – | –
9 | O=C(NCc1cccnc1)NNC(=O)Nc1ccccc1 | 0% | – | – | – | –
10 | COC(=O)NNC(=O)NCCCl | 5% | – | – | – | –
11 | CCC(C)c1ccc(NC(=O)/N=N/C(=O)NCCCl)cc1 (stereo not drawn) | – | > 256 µg/mL | 25 µM | > 256 µg/mL | > 256 µg/mL
12 | O=C(/N=N/C(=O)Nc1cccc(Cl)c1)NCc1ccncc1 | – | 64 µg/mL (≈ 201 µM) | 33 µM | 64 µg/mL (≈ 201 µM) | 64 µg/mL (≈ 201 µM)
13 | O=C(/N=N/C(=O)NCc1ccccn1)NCCCl | – | > 256 µg/mL | 119 µM | > 256 µg/mL | > 256 µg/mL
14 | CC(C)c1ccc(NC(=O)/N=N/C(=O)NCCCl)cc1 | – | > 256 µg/mL | 49 µM | > 256 µg/mL | > 256 µg/mL

Results, then the compound that gave them:

Row | Activity (Escherichia coli [1]) | MIC (Escherichia coli [2]) | IC50 [3] | MIC (Staphylococcus aureus) | MIC (Escherichia coli [4]) | SMILES
15 | – | > 256 µg/mL | 123 µM | > 256 µg/mL | > 256 µg/mL | O=C(/N=N/C(=O)NCc1cccnc1)NCc1cccnc1
16 | 1% | – | – | – | – | CCOC(=O)NNC(=O)Nc1ccccc1
17 | 1% | – | – | – | – | COC(=O)NNC(=O)NC1CCCCC1
18 | 0% | – | – | – | – | CCOC(=O)NNC(=O)Nc1ccc(F)cc1
19 | 33% | – | – | – | – | CCOC(=O)/N=N/C(=O)Nc1cccc(Cl)c1
20 | 7% | – | – | – | – | CC(C)(C)OC(=O)/N=N/C(=O)NCCCl
21 | – | – | > 500 µM | – | – | CN(C)CCNC(=O)/N=N/C(=O)Nc1ccccc1
22 | 2% | – | – | – | – | CN(C)CCNC(=O)NNC(=O)Nc1ccccc1
23 | – | 256 µg/mL (≈ 885 µM) | 121 µM | 128 µg/mL (≈ 442 µM) | 256 µg/mL (≈ 885 µM) | O=C(/N=N/C(=O)NC1CCCCC1)NCc1ccncc1
24 | – | 64 µg/mL (≈ 226 µM) | 111 µM | 64 µg/mL (≈ 226 µM) | 64 µg/mL (≈ 226 µM) | O=C(/N=N/C(=O)Nc1ccccc1)NCc1ccccn1
25 | – | 64 µg/mL (≈ 226 µM) | 36 µM | 128 µg/mL (≈ 452 µM) | 64 µg/mL (≈ 226 µM) | O=C(/N=N/C(=O)Nc1ccccc1)NCc1cccnc1
26 | – | 64 µg/mL (≈ 201 µM) | 15 µM | 256 µg/mL (≈ 806 µM) | 64 µg/mL (≈ 201 µM) | O=C(/N=N/C(=O)Nc1cccc(Cl)c1)NCc1cccnc1
27 | – | 128 µg/mL (≈ 475 µM) | 236 µM | > 256 µg/mL | 128 µg/mL (≈ 475 µM) | O=C(/N=N/C(=O)NCc1ccncc1)NCCCl
28 | – | 32 µg/mL (≈ 113 µM) | 106 µM | 128 µg/mL (≈ 452 µM) | 64 µg/mL (≈ 226 µM) | O=C(/N=N/C(=O)Nc1ccccc1)NCc1ccncc1
29 | – | > 256 µg/mL | 133 µM | > 256 µg/mL | > 256 µg/mL | O=C(/N=N/C(=O)NCCCl)NCCCl
30 | 7% | – | – | – | – | COC(=O)/N=N/C(=O)NCCCl
31 | 1% | – | – | – | – | CCOC(=O)NNC(=O)Nc1ccc([N+](=O)[O-])cc1
